Rows were chosen to be rich in hits. Some 3.2% of all compounds tested hit in one or more screens of this group.
rRNA inh HTS – reduced GFP signal of wild-type E. coli, primary screen, bacterial rRNA inhibitor project, GFP/RFP fluorescence, OD600, single point; E. coli WT GFP vs humanized-ribosome RFP mutants, 24 h; active compounds read low; DMSO median 0, no signal -100; 1.6% of 350,000 active; GFP signal change (wild-type ribosome), % (concentration not given with the values);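 active = significant combined selectivity score with lowered wild-type GFP, culture density cut under 30%, mutant RFP and density less affected; inactive = any of these conditions unmet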
S100A4 MyoIIA – inhibitors of S100A4-myosin IIA peptide binding, primary screen, biochemical, fluorescence polarization, TAMRA-MyoIIA peptide; Protein S100-A4 (Homo sapiens), P26447; 0.14% of 360,000 active; inhibition, % at 10.7 µM; AID 652163, 2013;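 active = mean inhibition of at least 70% across replicates, with every replicate also reaching that level; inconclusive = mean inhibition reaches 70% but some replicates fall short; inactive = mean inhibition below 70%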
Target sequence (P26447 whole entry, looked up): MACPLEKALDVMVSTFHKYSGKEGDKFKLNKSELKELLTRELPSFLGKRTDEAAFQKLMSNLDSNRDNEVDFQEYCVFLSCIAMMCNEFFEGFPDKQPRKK
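Test system: S100A4 monomer protein. Medium: HEPES buffer with Ca2+, pH 7.2. Reagent: fluorescent myosin IIA peptide, 5 nM. Compound dosing: single-point compound testing. Timing: 5 min between mix addition and reading. Benchmarks: DMSO neutral and TFP positive wells.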
MLL AF4-AF9 inh – inhibitors of AF4 peptide binding to AF9, primary screen, biochemical, AlphaScreen, biotin-AF4 peptide, FLAG-AF9, single point; inhibition, % at 10 µM; 0.47% of 350,000 active;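 active = every replicate reaching a set inhibition limit, whatever the replicate mean, cut at about 25% in these data; inconclusive = mean inhibition reaches that limit but some replicates miss it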
Target sequence (P42568 whole entry, looked up): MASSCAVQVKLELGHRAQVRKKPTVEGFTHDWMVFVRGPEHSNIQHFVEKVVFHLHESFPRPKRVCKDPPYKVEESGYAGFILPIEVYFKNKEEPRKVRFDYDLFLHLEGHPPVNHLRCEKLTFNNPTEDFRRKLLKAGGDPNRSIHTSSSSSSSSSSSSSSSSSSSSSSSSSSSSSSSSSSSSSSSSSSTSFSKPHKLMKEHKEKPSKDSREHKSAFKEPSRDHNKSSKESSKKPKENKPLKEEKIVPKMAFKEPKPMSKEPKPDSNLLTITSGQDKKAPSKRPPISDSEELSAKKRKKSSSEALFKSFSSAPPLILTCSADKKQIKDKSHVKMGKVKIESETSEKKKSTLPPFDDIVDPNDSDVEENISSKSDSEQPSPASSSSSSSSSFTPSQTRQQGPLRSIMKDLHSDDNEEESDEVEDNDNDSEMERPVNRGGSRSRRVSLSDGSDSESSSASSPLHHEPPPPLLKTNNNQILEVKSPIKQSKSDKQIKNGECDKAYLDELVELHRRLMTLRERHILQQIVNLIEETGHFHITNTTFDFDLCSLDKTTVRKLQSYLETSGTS
DENV2 CPE rescue – inhibitors of DENV2 cytopathic effect, primary screen, cell-based, plate reader, single concentration | DENV2-infected cells, cytopathic effect rescue | CPE inhibition, % at 9.99 µM | 1.7% of 350,000 active | AID 651640, 2012; in the data active = CPE inhibition above about 20%, passing the limit was not always enough; inconclusive = no clear call, values can overlap the other calls; tested in BHK-21 cells
Cneo AK release – Cryptococcus neoformans cell lysis inducers, primary screen, AK release luminescence, single concentration; C. neoformans lysis, adenylate kinase release luminescence, 4 h; normalised: neutral wells 0, clomiphene wells 100; lysis activity, % at 15 µM; 0.2% of 360,000 active; AID 651654, 2012;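 active = mean lysis activity across replicates of at least 80%, whatever share of replicates individually reach that level; inactive = mean lysis activity below 80%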
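Test system: log-phase Cryptococcus neoformans yeast cells. Input: 5 × 10^6 yeast cells/mL. Medium: fresh YPD growth medium. Doses: single dose. Incubation: static 4 h at 37 °C with compound, 1 h detection. Measured by: luminescent adenylate kinase detection reagent. Read-out: signal increase indicating cell lysis. Benchmarks: Clomiphene.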
PfHsp90 yeast 2 – growth inhibition of PfHsp90-expressing yeast, primary screen, antimalarial PfHsp90 inhibitor project, S. cerevisiae, BacTiter-Glo luminescence, single point, set 2. 0.32% of 310,000 active. BacTiter-Glo ATP, 48 h; yeast lacking PDR1 and PDR3 efflux regulators. AID 504621, 2011. inhibition, % at 9.4 µM;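 active = every replicate shows inhibition above about 80%, whatever the replicate mean, limit read from the data; inconclusive = mean inhibition reaches the set limit but some replicate falls short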
Each line names hits and unclear results; the compound was inactive in the other large screens.

Cc1cccc(C)c1OCC(O)CNC(C)C (configuration not stated)	none (no result: rRNA inh HTS, S100A4 MyoIIA, MLL AF4-AF9 inh, DENV2 CPE rescue)
O=C(N/N=C/C1CC=CCC1)c1ccc(Cl)cc1O (configuration not stated)	rRNA inh HTS -29
CCC1CN(S(=O)(=O)c2ccc3c(c2)NC(=O)CC(=O)N3)c2cc(Cl)ccc2O1 (configuration not stated)	DENV2 CPE rescue 23
COc1ccc(OC)c(/C=N/NC(=O)c2[nH]ncc2Br)c1	none (no result: PfHsp90 yeast 2)
COc1ccc(OC)c(/C=C/C(=O)c2ccc3c(c2)OCCO3)c1	rRNA inh HTS -25
CCCCc1c(O)nc(SCC(=O)c2ccccc2)n(-c2ccccc2OC)c1=O	none
CN(C)CC(=O)N[C@@H]1CC[C@@H](CC(=O)NCc2ccc(Cl)cc2)O[C@H]1CO	none (no result: PfHsp90 yeast 2)
CO[C@@H]1CN(C)C(=O)c2ccc(NS(=O)(=O)c3ccc(-c4ccccc4)cc3)cc2OC[C@H](C)NC[C@@H]1C	none (no result: PfHsp90 yeast 2)
COCC(=O)N(C)C[C@@H]1Oc2ncc(C#Cc3cccnc3)cc2C(=O)N([C@@H](C)CO)C[C@@H]1C	none (no result: PfHsp90 yeast 2)
O=C(C[C@@H]1CC[C@H]2[C@@H](COC[C@@H](O)CN2Cc2ccc3c(c2)OCO3)O1)N1CCOCC1	DENV2 CPE rescue 30 (no result: PfHsp90 yeast 2)
O=C1CCN(Cc2ccccc2)CCN1[C@H](CO)Cc1ccccc1	none (no result: rRNA inh HTS, S100A4 MyoIIA, MLL AF4-AF9 inh, DENV2 CPE rescue)
O=C(COC(=O)c1ccc([N+](=O)[O-])o1)Nc1ccc(N2CCOCC2)cc1	none
O=C(C[C@@H]1CC[C@@H](NC(=O)Cc2ccccn2)[C@H](CO)O1)NCCc1ccncc1	none (no result: S100A4 MyoIIA, MLL AF4-AF9 inh, DENV2 CPE rescue, Cneo AK release, PfHsp90 yeast 2)
CCC(=O)Nc1ccc2c(c1)C(=O)N(C)[C@H]1CC[C@@H](CC(=O)NCc3ccccc3Cl)O[C@H]1CO2	none (no result: DENV2 CPE rescue, PfHsp90 yeast 2)
Cc1cccc(C)c1NC(=O)CN1CCN(C(=O)c2cc(C3CC3)nn2-c2ccccc2)CC1	DENV2 CPE rescue 81 (no result: PfHsp90 yeast 2)
CC=Cc1ccc2n(c1=O)C[C@H]1[C@H](CO)[C@@H](C(=O)NCCC)N(Cc3cocn3)[C@@H]21 (mixture of isomers)	DENV2 CPE rescue 78 (no result: PfHsp90 yeast 2)
COc1ccc(NC(=O)CSc2n[nH]c(-c3ccccc3)n2)cc1S(N)(=O)=O	DENV2 CPE rescue 52
CCC(=O)NC(c1ccco1)c1cc(Cl)c2cccnc2c1O (configuration not stated)	none (no result: Cneo AK release)
CN(C)C(CNC(=O)c1cccs1)c1ccco1 (configuration not stated)	DENV2 CPE rescue 35
C[C@H](CO)N1C[C@H](C)[C@@H](CN(C)S(=O)(=O)c2cn(C)cn2)Oc2ccc(NS(=O)(=O)c3ccc(Cl)cc3)cc2C1=O	none (no result: PfHsp90 yeast 2)
C[C@@H]1CN([C@@H](C)CO)C(=O)Cc2cc(NC(=O)Cn3cnnn3)ccc2O[C@H]1CN(C)Cc1ccc(C(=O)O)cc1	none (no result: PfHsp90 yeast 2)
CC(C)CNC(=O)C1(C)CCCN1C(=O)c1cncc(Br)c1 (configuration not stated)	DENV2 CPE rescue 26 (no result: PfHsp90 yeast 2)
C[C@@H]1CCCCO[C@@H](CN(C)CC2CCCCC2)[C@@H](C)CN([C@@H](C)CO)C(=O)c2cc(NS(=O)(=O)c3ccccc3)ccc2O1	Cneo AK release 80 (no result: PfHsp90 yeast 2)
CCc1ccccc1NC(=O)c1ccc(OCc2c(C)noc2C)cc1	rRNA inh HTS -20
C#CCOCCOCCOCCNc1nc(N2CCN(C(=O)Cn3cc(CCCCN)nn3)CC2)nc(N2CCN(C(=O)[C@H]([C@@H](C)CC)n3cc(CCCCN)nn3)CC2)n1	MLL AF4-AF9 inh 26
COc1ccc(-c2nc(SCC(=O)Nc3cccc(S(N)(=O)=O)c3)n[nH]2)cc1	none
CCOc1cc(N2CCOCC2)c(OCC)cc1NC(=O)[C@H](C)NC(=O)c1ccco1	DENV2 CPE rescue 37
Cc1ccc(S(=O)(=O)N(C)C[C@@H]2Oc3ccc(NS(C)(=O)=O)cc3CC(=O)N([C@H](C)CO)C[C@H]2C)cc1	none (no result: PfHsp90 yeast 2)
C[C@@H]1CCCCO[C@H](CN(C)Cc2ccncc2)[C@@H](C)CN([C@H](C)CO)C(=O)c2cc(NS(=O)(=O)c3ccccc3)ccc2O1	DENV2 CPE rescue 21 (no result: PfHsp90 yeast 2)
Cc1noc(C)c1NC(=O)Nc1ccc2c(c1)C(=O)N([C@@H](C)CO)C[C@@H](C)[C@H](CN(C)S(C)(=O)=O)O2	none (no result: PfHsp90 yeast 2)
Cc1ccc(NS(=O)(=O)N(C)C)cc1	none (no result: rRNA inh HTS, S100A4 MyoIIA, MLL AF4-AF9 inh, DENV2 CPE rescue)
C[C@@H]1CN([C@H](C)CO)C(=O)c2cc(N(C)C)ccc2O[C@H]1CN(C)C(=O)Nc1ccc(C(F)(F)F)cc1	none (no result: PfHsp90 yeast 2)
OC[C@H]1[C@@H](c2ccccc2)C2(CN(Cc3ccccc3)C2)N1Cc1ccncc1	none (no result: Cneo AK release, PfHsp90 yeast 2)
CO[C@@H]1CN(C)C(=O)c2ccc(NC(=O)Nc3cc(F)ccc3F)cc2OC[C@@H](C)N(C(=O)c2ccccn2)C[C@H]1C	DENV2 CPE rescue 87 (no result: PfHsp90 yeast 2)
CCCN1C(=O)C2(SC(NC(C)=O)=NN2C(C)=O)c2cc(C)cc(C)c21 (configuration not stated)	DENV2 CPE rescue inconclusive
CCn1c(SCc2ccccc2)nc2ccccc2c1=O	rRNA inh HTS -32
COC(=O)CSc1nc2ccccc2o1	none (no result: rRNA inh HTS, S100A4 MyoIIA, MLL AF4-AF9 inh, DENV2 CPE rescue)
O=C(Nc1ccc(Br)cc1F)C1CCN(c2nnc(-n3cccc3)s2)CC1	DENV2 CPE rescue 26 (no result: PfHsp90 yeast 2)
CCCNC(=O)N1CCC2(CC1)CN(C(=O)COC)[C@H](CO)c1[nH]c3cc(OC)ccc3c12	DENV2 CPE rescue 28 (no result: Cneo AK release, PfHsp90 yeast 2)

Screening results: PubChem BioAssay, Broad Institute
